Measurements published in ChEMBL document CHEMBL1143313, “Synthesis of novel 4,6-di(substituted)amino-1,2-dihydro-1,3,5-triazine derivatives as topical antiseptic agents” (2009).

Legend:
Type in all cases: functional
[1] = tested on: Escherichia coli; experiment: Bactericidal activity against Escherichia coli NIHJ JC-2 preincubated for 1 min before addition of growth medium measured after 40 to 48 hrs
[2] = tested on: Escherichia coli; experiment: Bactericidal activity against Escherichia coli NIHJ JC-2 preincubated for 3 mins before addition of growth medium measured after 40 to 48 hrs
[3] = tested on: Escherichia coli; experiment: Bactericidal activity against Escherichia coli NIHJ JC-2 preincubated for 5 mins before addition of growth medium measured after 40 to 48 hrs
[4] = tested on: Pseudomonas aeruginosa; experiment: Bactericidal activity against Pseudomonas aeruginosa PAO1 preincubated for 1 min before addition of growth medium measured after 40 to 48 hrs
[5] = tested on: Pseudomonas aeruginosa; experiment: Bactericidal activity against Pseudomonas aeruginosa PAO1 preincubated for 3 mins before addition of growth medium measured after 40 to 48 hrs
[6] = tested on: Pseudomonas aeruginosa; experiment: Bactericidal activity against Pseudomonas aeruginosa PAO1 preincubated for 5 mins before addition of growth medium measured after 40 to 48 hrs
[7] = tested on: Staphylococcus aureus; experiment: Antibacterial activity against Staphylococcus aureus 209PJC after 24 hrs
Outline: (§1)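 Value is the minimal inhibitory concentration (MIC) against the test organism, read after 24 h of incubation.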

[8] = tested on: Staphylococcus aureus; experiment: Antibacterial activity against methicillin-resistant Staphylococcus aureus 97-115 after 24 hrs
Outline: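 Read-out is the minimal inhibitory concentration (MIC), taken after 24 h incubation with the test organism.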

[9] = tested on: Escherichia coli; experiment: Antibacterial activity against Escherichia coli NIHJ JC-2 after 24 hrs; outline: as §1
[10] = tested on: Pseudomonas aeruginosa; experiment: Antibacterial activity against Pseudomonas aeruginosa PAO1; outline: as §1
[11] = tested on: Staphylococcus aureus; experiment: Bactericidal activity against Staphylococcus aureus 209PJC preincubated for 1 min before addition of growth medium measured after 40 to 48 hrs
[12] = tested on: Staphylococcus aureus; experiment: Bactericidal activity against Staphylococcus aureus 209PJC preincubated for 3 mins before addition of growth medium measured after 40 to 48 hrs
[13] = tested on: Staphylococcus aureus; experiment: Bactericidal activity against Staphylococcus aureus 209PJC preincubated for 5 mins before addition of growth medium measured after 40 to 48 hrs
[14] = tested on: Staphylococcus aureus; experiment: Bactericidal activity against methicillin-resistant Staphylococcus aureus 97-115 preincubated for 1 min before addition of growth medium measured after 40 to 48 hrs
Outline: (§2)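 Read-out is the minimal bactericidal concentration (MBC), taken after 1, 3 and 5 min contact of compound with the test organism.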

[15] = tested on: Staphylococcus aureus; experiment: Bactericidal activity against methicillin-resistant Staphylococcus aureus 97-115 preincubated for 3 mins before addition of growth medium measured after 40 to 48 hrs; outline: as §2
[16] = tested on: Staphylococcus aureus; experiment: Bactericidal activity against methicillin-resistant Staphylococcus aureus 97-115 preincubated for 5 mins before addition of growth medium measured after 40 to 48 hrs; outline: as §2

Compound | MBC [1] [µg/mL] | MBC [2] [µg/mL] | MBC [3] [µg/mL] | MBC [4] [µg/mL] | MBC [5] [µg/mL] | MBC [6] [µg/mL] | MIC [7] [µg/mL] | MIC [8] [µg/mL] | MIC [9] [µg/mL] | MIC [10] [µg/mL] | MBC [11] [µg/mL] | MBC [12] [µg/mL] | MBC [13] [µg/mL] | MBC [14] [µg/mL] | MBC [15] [µg/mL] | MBC [16] [µg/mL]
CCCCCCCCCNC1=NC(C)(C)NC(NCc2ccc(OC)cc2)=N1.CS(=O)(=O)O | 12.5 | 6.3 | 3.1 | 25 | 12.5 | 12.5 | 0.8 | 1.6 | 25 | 50 | 6.3 | 6.3 | 3.1 | > 100 | > 100 | > 100
CC(=O)O.CCCCCCCCNC1=NC(NCCC)=NC(C)(C)N1 |  |  |  |  |  |  | 1.6 | 6.3 | 100 | 100 |  |  |  |  |  | 
CC(=O)O.CCCCCCCNC1=NC(C)(C)NC(NCCCCCCC)=N1 | 6.3 | 3.1 | 3.1 | 3.1 | 1.6 | 1.6 | 0.8 | 0.8 | 12.5 | 50 | 6.3 | 6.3 | 3.1 | 25 | 25 | 12.5
CC(=O)O.CCCCCCCCNC1=NC(C)(C)NC(NCCCCCCCC)=N1 |  |  |  |  |  |  | 0.8 | 1.6 | 100 | > 100 |  |  |  |  |  | 
CC(=O)O.CCCCCCCCNC1=NC(C)(C)NC(NCCc2ccccc2)=N1 | 6.3 | 3.1 | 3.1 | 6.3 | 6.3 | 3.1 | 0.8 | 1.6 | 25 | 25 | 50 | 12.5 | 12.5 | > 100 | > 100 | > 100
CC(=O)O.CCCCCCCCCCNC1=NC(C)(C)NC(NCc2ccccc2)=N1 | 25 | 12.5 | 6.3 | 3.1 | 3.1 | 1.6 | 0.4 | 0.4 | 12.5 | 25 | 6.3 | 6.3 | 6.3 | 12.5 | 6.3 | 6.3
CC(=O)O.CCCCCCCCCCNC1=NC(C)(C)NC(NCc2ccc(OC)cc2)=N1 | 12.5 | 6.3 | 6.3 | 12.5 | 3.1 | 3.1 | 0.4 | 0.8 | 25 | 50 | 12.5 | 6.3 | 3.1 | 25 | 6.3 | 6.3
CC(=O)O.CCCCCCCCCNC1=NC(C)(C)NC(NCc2ccccc2)=N1 | 6.3 | 6.3 | 3.1 | 6.3 | 3.1 | 3.1 | 0.8 | 1.6 | 12.5 | 12.5 | 12.5 | 6.3 | 6.3 | 12.5 | 6.3 | 6.3
CC(=O)O.CCCCCCCCNC1=NC(C)(C)NC(NCc2ccccc2)=N1 | 12.5 | 6.3 | 6.3 | 25 | 12.5 | 12.5 | 0.8 | 1.6 | 12.5 | 25 | 25 | 12.5 | 6.3 | > 50 | 50 | 50
CC(=O)O.CCCCCCCCCCNC1=NC(C)(C)NC(NCc2ccc(C)cc2)=N1 |  |  |  |  |  |  | 0.8 | 0.8 | 100 | 100 |  |  |  |  |  | 
CC(=O)O.CCCCCCCCNC1=NC(C)(C)NC(NCc2ccccc2Cl)=N1 | 3.1 | 3.1 | 1.6 | 6.3 | 3.1 | 1.6 | 0.8 | 0.8 | 25 | 25 | 12.5 | 6.3 | 6.3 | 12.5 | 6.3 | 6.3
CC(=O)O.CCCCCCCNC1=NC(C)(C)NC(NCc2ccc(C)cc2)=N1 | 25 | 12.5 | 12.5 | 25 | 12.5 | 12.5 | 0.8 | 1.6 | 25 | 50 | 25 | 12.5 | 12.5 | 50 | 50 | 50
CC(=O)O.CCCCCCCCNC1=NC(C)(C)NC(NCCCC)=N1 | 50 | 25 | 12.5 | 50 | 25 | 12.5 | 1.6 | 3.1 | 25 | 50 | 25 | 12.5 | 6.3 | 25 | 12.5 | 12.5
CC(=O)O.CCCCCCCCCCNC1=NC(C)(C)NC(NCCc2ccccc2)=N1 | 12.5 | 12.5 | 12.5 | 25 | 12.5 | 12.5 | 0.8 | 0.8 | 25 | 25 | 50 | 12.5 | 12.5 | > 50 | > 50 | > 50
CC(=O)O.CCCCCCCNC1=NC(C)(C)NC(Nc2ccccc2)=N1 |  |  |  |  |  |  | 6.3 | 6.3 | 50 | 100 |  |  |  |  |  | 
CC(=O)O.CCCCCCCCCCCNC1=NC(C)(C)NC(NCc2ccc(OC)cc2)=N1 |  |  |  |  |  |  | 0.4 | 0.8 | 100 | 100 |  |  |  |  |  | 
CC(=O)O.CCCCCCCCCCCNC1=NC(C)(C)NC(NCc2ccccc2)=N1 |  |  |  |  |  |  | 0.4 | 0.8 | 100 | 100 |  |  |  |  |  | 
CC(=O)O.CCCCCCCCCCNC1=NC(C)(C)NC(Nc2ccccc2)=N1 |  |  |  |  |  |  | 0.4 | 0.4 | 12.5 | 100 |  |  |  |  |  | 
